Test results published in PMC3656968 (Journal of medicinal chemistry, 2013).
Where two headings read alike, the source gives them in different places. Marks after values point to notes of the source that are not given here.

How the values were obtained:
[1] = Relaxivity in HEPES buffer in the absence of HSA; assay type: physicochemical; settings: 50 mM HEPES buffer pH 7.4, 37 °C
In short: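 Complex solid redissolved in 50 mM HEPES and filtered, with Gd concentration set by ICP-MS. Longitudinal relaxation (1/T1) measured at 0.47 and 1.41 T without HSA at 0.05-0.4 mM complex, in 50 mM HEPES pH 7.4 at 37 °C. r1 taken as slope of 1/T1 versus Gd concentration (mM). Error estimated at ±10% of value.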

[2] = biological target: T1, human serum albumin (HSA) (Homo sapiens, UniProt P02768); experiment: Ultrafiltration assay of binding to HSA; settings: for % bound to 4.5% HSA: 0.1 mM probe, 4.5% w/v HSA in 50 mM HEPES, ultrafiltration; for binding to HSA on average: average of the diastereoisomers Gd(6a) and Gd(6b), 0.1 mM, 4.5% w/v HSA
In short: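 Complex at a constant 0.1 mM (50 mM HEPES, concentration by ICP-MS) with 4.5% w/v HSA, ultrafiltered through a 5000 MW cutoff membrane. Compared against the filtrate of an HSA-free solution. Unbound and total Gd measured directly by ICP-MS, and binding given as percent bound to HSA. Error estimated at ±10%.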

[3] = biological target: T1, human serum albumin (HSA); experiment: Relaxivity in the presence of 4.5% w/v HSA; settings: 50 mM HEPES buffer pH 7.4, 37 °C
In short: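 Complex in 50 mM HEPES with 4.5% w/v HSA, pH 7.4, 37 °C, with Gd content quantified by ICP-MS. 1/T1 recorded at 0.47 and 1.41 T across several complex concentrations. Observed relaxivity is the slope of 1/T1 against Gd concentration (mM). Estimated error is ±10% of the measured value.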

[4] = biological target: T1, human serum albumin (HSA); settings: 0.1 mM probe, 4.5% w/v HSA; cited from earlier work
[5] = absence of HSA, cited from earlier work
[6] = biological target: T1, human serum albumin (HSA); experiment: T1 weighted MR image of samples with or without HSA; settings: 0.1 mM compound, with or without 4.5 % w/v HSA
In short: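 Samples of 0.1 mM compound, with or without 4.5% w/v HSA, imaged side by side with a T1-weighted sequence (TR/TE/flip angle 25 ms/4.7 ms/70°). Signal intensity read for each sample.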

[7] = biological target: T1, human serum albumin (HSA); settings: cited from earlier work

T1 sequence (P02768 25-609): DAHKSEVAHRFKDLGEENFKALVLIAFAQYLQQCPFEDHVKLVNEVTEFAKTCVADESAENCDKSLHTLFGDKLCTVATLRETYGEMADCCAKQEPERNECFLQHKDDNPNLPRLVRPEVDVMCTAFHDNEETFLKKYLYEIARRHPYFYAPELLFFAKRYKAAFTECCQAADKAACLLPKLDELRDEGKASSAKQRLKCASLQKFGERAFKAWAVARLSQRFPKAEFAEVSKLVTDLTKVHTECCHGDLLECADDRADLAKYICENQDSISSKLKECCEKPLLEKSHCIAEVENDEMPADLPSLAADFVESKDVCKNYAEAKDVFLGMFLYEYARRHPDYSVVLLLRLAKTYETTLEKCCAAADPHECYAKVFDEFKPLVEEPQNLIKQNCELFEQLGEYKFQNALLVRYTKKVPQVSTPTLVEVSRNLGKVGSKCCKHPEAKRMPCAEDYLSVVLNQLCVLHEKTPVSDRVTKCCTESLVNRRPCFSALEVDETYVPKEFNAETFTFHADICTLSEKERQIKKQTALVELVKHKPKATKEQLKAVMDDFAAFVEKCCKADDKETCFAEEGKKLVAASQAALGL

Compound	r1^free ([1]; 0.47T)	r1^free ([1]; 1.41T)	% bound to 4.5% HSA [2]	binding to HSA on average [2]	r1^obs 4.5% HSA ([3]; 0.47T)	r1^obs 4.5% HSA ([3]; 1.41T)	% bound to 4.5% HSA [4]	r1^free ([5]; 0.47T)	r1^free ([5]; 1.41T)	signal / contrast in T1 weighted image with versus without HSA [6]	r1^obs 4.5% HSA ([7]; 0.47T)	r1^obs 4.5% HSA ([7]; 1.41T)
C[C@H](NC(=O)C(CN1CCN(CC(=O)O)CCN(CC(=O)O)CCN(CC(=O)O)CC1)NC(=O)C(N)Cc1cc(I)c(O)c(I)c1)c1ccccc1 (single isomer, unassigned) [Gd(6a)]	7.1 mM⁻¹ s⁻¹	6.6 mM⁻¹ s⁻¹	34%	37%	18.5 mM⁻¹ s⁻¹	10.9 mM⁻¹ s⁻¹	–	–	–	–	–	–
C[C@H](NC(=O)C(CN1CCN(CC(=O)O)CCN(CC(=O)O)CCN(CC(=O)O)CC1)NC(=O)C(N)Cc1cc(I)c(O)c(I)c1)c1ccccc1 (single isomer, unassigned) [Gd(6b)]	6.8 mM⁻¹ s⁻¹	6.1 mM⁻¹ s⁻¹	39%	37%	18.4 mM⁻¹ s⁻¹	11.7 mM⁻¹ s⁻¹	–	–	–	–	–	–
C[C@H](NC(=O)C(N)CN1CCN(CC(=O)O)CCN(CC(=O)O)CCN(CC(=O)O)CC1)c1ccccc1 (stereo partly drawn) [Gd(2), 2,2′,2″-(10-(2-amino-3-oxo-3-(((S)-1-phenylethyl)amino)propyl)-1,4,7,10-tetraazacyclododecane-1,4,7-triyl)triacetic acid]	4.8 mM⁻¹ s⁻¹	3.9 mM⁻¹ s⁻¹	7%	–	7.1 mM⁻¹ s⁻¹	5.9 mM⁻¹ s⁻¹	–	–	–	–	–	–
NC(Cc1cc(I)c(O)c(I)c1)C(=O)NC(CN1CCN(CC(=O)O)CCN(CC(=O)O)CCN(CC(=O)O)CC1)C(=O)O (stereo not drawn) [Gd(4), 2,2′,2″-(10-(2-(2-amino-3-(4-hydroxy-3,5-diiodophenyl)propanamido)-2-carboxyethyl)-1,4,7,10-tetraazacyclododecane-1,4,7-triyl)triacetic acid]	6.1 mM⁻¹ s⁻¹	5.8 mM⁻¹ s⁻¹	20%	–	23.7 mM⁻¹ s⁻¹	17.4 mM⁻¹ s⁻¹	–	–	–	–	–	–
COC(=O)CNC(=O)C(CN1CCN(CC(=O)O)CCN(CC(=O)O)CCN(CC(=O)O)CC1)NC(=O)C(N)Cc1cc(I)c(O)c(I)c1 (stereo not drawn) [Gd(5), 2,2′,2″-(10-(2-(2-amino-3-(4-hydroxy-3,5-diiodophenyl)propanamido)-3-((2-methoxy-2-oxoethyl)amino)-3-oxopropyl)-1,4,7,10-tetraazacy-clododecane-1,4,7-triyl)triacetic acid]	6.9 mM⁻¹ s⁻¹	6.3 mM⁻¹ s⁻¹	25%	–	20.9 mM⁻¹ s⁻¹	16.7 mM⁻¹ s⁻¹	–	–	–	–	–	–
O=C([O-])CN(CCN(CC(=O)[O-])C[C@H](COP(=O)([O-])OC1CCC(c2ccccc2)(c2ccccc2)CC1)N(CC(=O)[O-])CC(=O)[O-])CC(=O)[O-].[Gd+3].[H+].[H+].[H+] [MS-325, gadofosveset]	–	–	–	–	–	–	88% ^a	6.6 ^a mM^−1s^−1	5.5 ^a mM^−1s^−1	increased signal in presence of HSA	42 ^a mM^−1s^−1	23.8 ^a mM^−1s^−1
